Experimental data taken from ChEMBL document CHEMBL4190381, “Biofilm inhibition and anti-Candida activity of a cationic lipo-benzamide molecule with twin-nonyl chain” (Bioorg Med Chem Lett, 2018).
≈ marks a conversion by molar mass, not a printed value. Calls of active or inactive are those of the source. The calls are words filed in the database; no cut-off is given here.

Legend:
[1] = test system: Candida albicans; experiment: Antifungal activity against Candida albicans ATCC 90028 planktonic cells assessed as inhibition of fungal growth incubated for 48 hrs by broth microdilution assay; assay type: functional; details: for MIC80: ATCC 90028, 48 h
Outline: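 Broth microdilution against planktonic C. albicans ATCC 90028. MIC is the lowest concentration giving […] relative to the growth control. Percent inhibition is taken against an untreated growth control and plotted versus concentration.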

[2] = test system: Candida albicans; experiment: Antifungal activity against Candida albicans SC5314 assessed as inhibition of fungal growth incubated for 48 hrs by broth microdilution assay; assay type: functional; details: SC5314, 48 h
Outline: (§1)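 Broth microdilution against planktonic Candida cultures, with fluconazole as reference antifungal. MIC read as lowest concentration giving […] relative to a growth control without compound. Percentage inhibition versus growth control was plotted against concentration.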

[3] = test system: Candida albicans; experiment: Antifungal activity against Candida albicans Gu4 assessed as inhibition of fungal growth incubated for 48 hrs by broth microdilution assay; assay type: functional; details: Gu4, 48 h; outline: as §1
[4] = test system: Candida albicans; experiment: Antifungal activity against Candida albicans Gu5 assessed as inhibition of fungal growth incubated for 48 hrs by broth microdilution assay; assay type: functional; details: Gu5, 48 h; outline: as §1
[5] = test system: Candida albicans; experiment: Antifungal activity against Candida albicans DSY294 assessed as inhibition of fungal growth incubated for 48 hrs by broth microdilution assay; assay type: functional; details: DSY294, 48 h; outline: as §1
[6] = test system: Candida albicans; experiment: Antifungal activity against Candida albicans DSY296 assessed as inhibition of fungal growth incubated for 48 hrs by broth microdilution assay; assay type: functional; details: DSY296, 48 h; outline: as §1
[7] = test system: Nakaseomyces glabratus; experiment: Antifungal activity against Candida glabrata MTCC 3814 assessed as inhibition of fungal growth incubated for 48 hrs by broth microdilution assay; assay type: functional; details: MTCC 3814, 48 h; outline: as §1
[8] = test system: Pichia kudriavzevii; experiment: Antifungal activity against Candida krusei MTCC 9215 assessed as inhibition of fungal growth incubated for 48 hrs by broth microdilution assay; assay type: functional; details: MTCC 9215, 48 h; outline: as §1
[9] = test system: Candida parapsilosis; experiment: Antifungal activity against Candida parapsilosis MTCC 7043 assessed as inhibition of fungal growth incubated for 48 hrs by broth microdilution assay; assay type: functional; details: Lodderomyces parapsilosis, MTCC 7043, 48 h; outline: as §1
[10] = test system: Candida tropicalis; experiment: Antifungal activity against Candida tropicalis MTCC 9038 assessed as inhibition of fungal growth incubated for 48 hrs by broth microdilution assay; assay type: functional; details: MTCC 9038, 48 h; outline: as §1
[11] = test system: Candida albicans; experiment: Inhibition of adhesion of Candida albicans ATCC 90028 on polystyrene surface up to 25 ug/ml incubated for 90 mins by MTT assay; assay type: functional, organism-based
Outline: (§2)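 1x10^6 C. albicans ATCC 90028 cells allowed to grow and adhere in polystyrene-coated 96-well wells; compound added at different time points to cover adhesion, biofilm formation or mature biofilm stages. Inhibition quantified by MTT metabolic assay against untreated growth control. BIC80 and BEC80 taken as concentrations giving 80% inhibition of formation or of mature biofilm respectively.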

[12] = test system: Candida albicans; experiment: Antibiofilm activity against Candida albicans ATCC 90028 grown on polystyrene surface assessed as inhibition of biofilm formation added immediately after cell adhesion by MTT assay; assay type: functional; outline: as §2
[13] = test system: Candida albicans; experiment: Antibiofilm eradication activity against Candida albicans ATCC 90028 grown on polystyrene surface assessed as inhibition of mature biofilm formation added 24 hrs after biofilm maturation and measured after 48 hrs by MTT assay; assay type: functional; outline: as §2
[14] = test system: Candida albicans; experiment: Inhibition of adhesion of Candida albicans ATCC 90028 on polystyrene surface incubated for 90 mins by MTT assay; assay type: functional, organism-based
Outline: (§3)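 C. albicans ATCC 90028 cells adhered to polystyrene wells with test compound. Adhesion is quantified by MTT metabolic assay and expressed as percent inhibition versus an untreated growth control. Fluconazole is the reference, tested up to 25 µg ml-1.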

[15] = test system: Candida albicans; experiment: Inhibition of adhesion of Candida albicans ATCC 90028 on polystyrene surface at 12.5 ug/ml incubated for 90 mins by MTT assay; assay type: functional; details: ATCC 90028, 1.5 h; outline: as §3
[16] = test system: Candida albicans; experiment: Toxicity in Candida albicans ATCC 90028 planktonic cells assessed as induction of protein release at 12.5 ug/ml incubated for 1 hr by spectrophotometry; assay type: organism-based
Outline: (§4)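 C. albicans cells incubated with increasing compound concentrations. Supernatant OD260 (nucleic acids) and OD280 (proteins) recorded to quantify macromolecule release on lysis.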

[17] = test system: Erythrocyte; experiment: Hemolytic activity in human erythrocytes assessed as induction of hemolysis incubated for 1 hr by spectrophotometry; assay type: cell-based
Outline: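 Human erythrocytes incubated with a range of concentrations. Released hemoglobin is measured spectrophotometrically and expressed as percent hemolysis. 1% Triton X-100 gives 100% lysis, and a buffer-treated sample is the negative control. HC90 is the concentration lysing 90% of RBCs.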

[18] = Safety index, ratio of HC90 for hemolytic activity in human erythrocytes to MIC for antifungal activity against Candida albicans ATCC 90028 planktonic cells; assay type: toxicity, cell-based
[19] = test system: Candida albicans; experiment: Toxicity in Candida albicans ATCC 90028 planktonic cells assessed as induction of nucleic acids release at 12.5 ug/ml incubated for 1 hr by spectrophotometry; assay type: organism-based; outline: as §4
[20] = test system: Candida albicans; experiment: Toxicity in Candida albicans ATCC 90028 planktonic cells assessed as induction of morphological changes at 3.1 ug/ml incubated for 24 hrs by scanning electron Microscopy; assay type: organism-based
Outline: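 C. albicans ATCC 90028 cells incubated 24 h with 3.1 µg ml-1 compound. Surface morphology examined by scanning electron microscopy at 2500X and 5000X magnification against untreated cells.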

[21] = test system: Candida albicans; experiment: Antibiofilm activity against Candida albicans ATCC 90028 grown on polystyrene surface assessed as inhibition of biofilm formation at 1.56 to 25 ug/ml added immediately after cell adhesion by bright-field microscopy; assay type: functional, organism-based
Outline: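 1x10^6 C. albicans ATCC 90028 cells allowed to adhere and grow in polystyrene 96-well wells; compound at 1.56, 3.12, 6.25, 12.5 and 25 µg ml-1; biofilm examined microscopically against an untreated growth control.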

SMILES	MIC80 [1]	MIC80 [2]	MIC80 [3]	MIC80 [4]	MIC80 [5]	MIC80 [6]	MIC80 [7]	MIC80 [8]	MIC80 [9]	MIC80 [10]	growth inhibition (GI) [1]	other results
OC(Cn1cncn1)(Cn1cncn1)c1ccc(F)cc1F [FLUCONAZOLE]	4 µg/mL (≈ 13.1 µM)	2 µg/mL (≈ 6.53 µM)	4 µg/mL (≈ 13.1 µM)	128 µg/mL (≈ 418 µM)	4 µg/mL (≈ 13.1 µM)	128 µg/mL (≈ 418 µM)	4 µg/mL (≈ 13.1 µM)	64 µg/mL (≈ 209 µM)	2 µg/mL (≈ 6.53 µM)	4 µg/mL (≈ 13.1 µM)	–	inhibition [11]: inactive; inhibition [12]: inactive; inhibition [13]: inactive
CCCCCCCCCCC[N+](C)(CCCCCCCCCCC)CCNC(=O)c1ccc(OC)cc1.[I-]	≤ 3.1 µg/mL	–	–	–	–	–	–	–	–	–	Dose-dependent effect	–
CCCCCCCC[N+](C)(CCCCCCCC)CCNC(=O)c1ccc(OC)cc1.[I-]	≤ 6.2 µg/mL	–	–	–	–	–	–	–	–	–	Dose-dependent effect	–
CCCCCCCCCC[N+](C)(CCCCCCCCCC)CCNC(=O)c1ccc(OC)cc1.[I-]	≤ 6.2 µg/mL	–	–	–	–	–	–	–	–	–	Dose-dependent effect	–
CCCCCCCCC[N+](C)(CCCCCCCCC)CCNC(=O)c1ccc(OC)cc1.[I-]	3.1 µg/mL	1.5 µg/mL	3.1 µg/mL	3.1 µg/mL	1.5 µg/mL	1.5 µg/mL	1.5 µg/mL	1.5 µg/mL	1.5 µg/mL	0.7 µg/mL	Dose-dependent effect	inhibition [14]: Dose-dependent effect; inhibition at 12.5 µg/mL [15]: 90%; MBIC80 [12]: 3.12 µg/mL; MBEC80 [13]: 12.5 µg/mL; Activity [16]: Non-Toxic; HC90 [17]: 12.5 µg/mL; selectivity ratio [18]: 4; Activity [19]: Non-Toxic; Activity [20]: Non-Toxic; Activity [21]: Active
